Assay outcomes (PubChem)
OX1R antag-1: OX1R (human) antagonism. O43613. OX1R-expressing cells, FRET antagonist read-out. inhibition, % at 6.6 µM. hit rate 1.8% among 330,000. AID 485270; in the data active means inhibition mostly above about 38%, no sharp cut-off; inactive means mostly below about 40%
Target sequence (O43613 whole entry, looked up): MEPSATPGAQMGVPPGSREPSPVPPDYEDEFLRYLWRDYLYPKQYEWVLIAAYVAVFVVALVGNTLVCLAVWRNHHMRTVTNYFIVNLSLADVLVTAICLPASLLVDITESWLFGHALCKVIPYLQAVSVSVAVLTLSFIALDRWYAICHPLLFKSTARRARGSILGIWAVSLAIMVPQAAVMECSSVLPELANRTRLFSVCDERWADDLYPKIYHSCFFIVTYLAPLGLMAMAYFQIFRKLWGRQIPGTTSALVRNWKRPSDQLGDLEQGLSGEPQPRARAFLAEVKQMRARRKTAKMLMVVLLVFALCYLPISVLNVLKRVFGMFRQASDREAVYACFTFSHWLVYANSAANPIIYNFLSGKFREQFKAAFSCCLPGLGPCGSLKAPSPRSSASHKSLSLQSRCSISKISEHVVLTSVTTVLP
M1 PAM parental: M1 PAM counterscreen hit in parental CHO-K1 cells | ATP EC20, Fluo-8 calcium fluorescence; 0% at ATP EC20, 100% at ATP max | activation, % at 3 µM | hit rate 0.02% among 360,000;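 active means activation above the run cutoff, the mean activation of all test compounds plus 3 SD, cut at about 40% in these data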;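 further: peak over basal fluorescence ratio in a 140 s read after ATP addition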
CHO-K1 Ca antag: M1 antagonist counterscreen hit in parental CHO-K1 cells | ATP-induced calcium, Fluo-8 fluorescence | inhibition, % at 3 µM | hit rate 0.6% among 360,000 | AID 602250;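 active means inhibition above a per-plate cutoff, the plate's mean sample inhibition plus 3 SD, cut at about 24% in these data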
OX1R antag-2: antagonists of human orexin 1 receptor; CHO/OX1R cells, Fluo-8 calcium fluorescence, orexin A; inhibition, % at 5 µM; hit rate 0.43% among 330,000; AID 434989;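 active means inhibition above its plate's threshold, mean inhibition of all tested compounds on the plate plus 3 SD, cut at about 37% in these data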
M1 ag parental: nonselective activator or artifact in parental CHO-K1 cells; Fluo-8 calcium fluorescence; scaled to maximal ATP response, vehicle zero; activation, % at 3 µM; hit rate 0.48% among 360,000; AID 602248; in the data active means activation above about 15%;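 further: untransfected CHO-K1 host cells lacking M1 receptor as counterscreen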
CHO parental Ca: signal in parental CHO cells, OX1R antagonist counter-screen; hit rate 0.63% among 330,000; parental CHO-K1, ATP-induced calcium, Fluo-8 fluorescence; AID 463079; inhibition, % at 5.6 µM;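 active means inhibition above that plate's mean sample inhibition plus 3 SD, cut at about 26% in these data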
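Test system: parental CHO cells; detection: calcium-sensitive Fluo-8 fluorescence; evaluation: percent inhibition of calcium signal; also added: ATP as calcium-mobilizing challenge; repeats: one well per compound; control set: ATP-challenged DMSO wells low, unchallenged DMSO wells high; compound: single nominal dose of 5.6 µM per compound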
Numbers stand for hits; 0 = inactive; - = no result shown. Rows were chosen to be rich in hits. Some 2.9% of all compounds tested hit in one or more screens of this group.

SMILES | OX1R antag-1 | M1 PAM parental | CHO-K1 Ca antag | OX1R antag-2 | M1 ag parental | CHO parental Ca
CCCc1ccc(OCc2ccc(C(=O)N/N=C/c3cccnc3)o2)cc1 | - | 0 | 0 | - | 0 | -
CCOC(=O)[C@]12CCC=C1N(Cc1cccc3ccccc13)C(=O)[C@H](CC(=O)N1CCOCC1)C2 | - | 0 | 0 | - | 0 | -
CC(=O)Oc1ccc(-c2ccc(C(=O)OCC(=O)N(C)CC(=O)Nc3ccccc3Cl)cc2)cc1 | 0 | 0 | 0 | 0 | 0 | 0
COc1ccc(NC(=O)C2Cc3c(-c4cccc(C(N)=O)c4)ccnc3O2)cc1OC (centres undefined) | - | 0 | 0 | - | 0 | -
Cc1ccc(S(=O)(=O)N2CCOCC2)cc1NC(=O)COC(=O)CNC(=O)c1ccc(Oc2ccccc2)cc1 | 0 | 0 | 25 | 0 | 0 | 0
CCOC(=O)C1=CNS(=O)(=O)NC1c1ccc(C[C@H](NC(=O)CNC(=O)CCc2ccccc2)C(N)=O)cc1 (some centres undefined) | 0 | 0 | 0 | 0 | 0 | 0
c1ccc(CNc2c3ccccc3nc3ccccc23)cc1 | 0 | 0 | 0 | 0 | 0 | 0
c1csc(-c2nc(NCCCN3CCOCC3)c3ccccc3n2)c1 | 0 | 0 | 0 | 0 | 0 | 0
O=C(C[C@H]1C/C=C\CC[C@H](Cc2ccc(F)cc2)C(=O)OCCNC1=O)NCCO | 0 | 0 | 0 | 0 | 0 | 0
O=C(c1cccc(S(=O)(=O)N2CCN(c3ccc(F)cc3)CC2)c1)N1CCCC(C(F)(F)F)C1 (centres undefined) | 0 | 0 | 0 | 0 | 0 | 37
O=C(Nc1ccncc1)c1ccc(-c2ccccc2)cc1 | 0 | 0 | 0 | 47 | 0 | 58
CCN(CC)S(=O)(=O)c1ccc2oc(SCC(=O)NC3CC3)nc2c1 | 0 | 0 | 0 | 0 | 0 | 0
O=C(COC(=O)c1cc(-c2cccs2)nc2ccccc12)NCc1ccco1 | 72 | 0 | 0 | 0 | 0 | 0
O=[N+]([O-])c1ccc(C[n+]2cccc3c4ccccc4ccc32)cc1 | 49 | 0 | 0 | 0 | 0 | 0
COCC(C)n1c(SCc2nc(N)nc(Nc3ccccc3C)n2)nc2ccccc2c1=O (centres undefined) | 0 | 0 | 0 | 0 | 0 | 0
O=C(Nc1nnc(-c2ccccc2)o1)c1nc2ccccc2s1 | 0 | 0 | 0 | 0 | 0 | 28
Cc1ccc(C2CC2c2n[nH]c(=S)n2-c2ccc(Cl)cc2)cc1 (centres undefined) | 0 | 0 | 0 | 0 | 0 | 85.7
CCOc1c(C)cnc2c1c(=O)n(Cc1ccccc1F)c(=O)n2C | 0 | 0 | 0 | 0 | 0 | 0
COc1ccc([C@H]2CN(c3ccc(OC)cc3)C(=O)[C@@H]2CC(=O)Nc2ccccc2)cc1 | - | 0 | 0 | - | 0 | -
CCn1c(=O)c(-c2cc(=O)[nH][nH]2)c(O)c2ccccc21 | 0 | 0 | 0 | 0 | 0 | 0
COc1cccc(CN2CCN(Cc3[nH]c4ccccc4c3C)CC2CCO)c1 (centres undefined) | 0 | 0 | 0 | 0 | 22 | 0
O=C(CCNC(=O)c1ccc([N+](=O)[O-])cc1)Nc1ccc(F)cc1 | 0 | 0 | 0 | 0 | 0 | 0
CSc1ccccc1NS(=O)(=O)c1ccccc1 | 0 | 0 | 25 | 0 | 0 | 0
COc1cc(C2Nc3ccc4ncccc4c3C3=C2C(=O)CC(C)(C)C3)cc(OC)c1O (centres undefined) | 0 | 0 | 0 | 0 | 0 | 0
O=[N+]([O-])c1cccnc1Sc1ccc(F)cc1 | 0 | 0 | 0 | 0 | 0 | 0
SMILES | OX1R antag-1 | M1 PAM parental | CHO-K1 Ca antag | OX1R antag-2 | M1 ag parental | CHO parental Ca
CCOC(=O)c1sc(NC(=O)Nc2ccccc2)cc1C | 61 | 0 | 29 | 0 | 17 | 0
CCS(=O)(=O)N1CCN(c2ccc([N+](=O)[O-])c(NCc3cccnc3)c2)CC1 | 0 | 0 | 0 | 0 | 0 | 0
O=C(NNC(=S)NC(=O)c1ccco1)c1ccc(F)cc1 | 0 | 0 | 0 | 0 | 24 | 0
CN1/C(=C\C(=O)COC(=O)c2ccc(O)c(O)c2)C(C)(C)c2ccccc21 | 0 | - | - | 40 | - | 50
N#Cc1c(-c2cccs2)cc(-c2cccnc2)nc1N | 46 | 0 | 0 | 0 | 0 | 0
CCc1cc(=O)oc2cc(OC(C)C(=O)N3CC[C@@]4(O)CCCC[C@H]4C3)ccc12 (some centres undefined) | - | 0 | 0 | - | 0 | -
Cc1cc(O)c(N)c(C)c1Cl | 54 | 0 | 0 | 0 | 0 | 0
CCC(CC)NC(=O)CON=C1c2ccccc2-c2ccccc21 | 51 | 0 | 0 | 0 | 0 | 0
COCc1cc(C)nc2sc(C(=O)Nc3cccc(OC)c3)c(N)c12 | 39 | 0 | 0 | 0 | 0 | 0
CC(=O)Nc1ccc(C(=O)COC(=O)C2CC2)c(F)c1 | - | 0 | 27.7 | - | 0 | -
N#Cc1ccc(NC(=O)Nc2cccc(C#N)c2)cc1 | - | 0 | 31 | - | 18 | -
Cc1c(C(=O)Nc2ccccn2)oc2c(Cl)cccc12 | 34.4 | 0 | 0 | 0 | 0 | 0
C[C@@H]1CN([C@@H](C)CO)S(=O)(=O)c2ccc(Br)cc2O[C@H]1CN(C)C(=O)C1CCOCC1 | - | 0 | 0 | - | 0 | -
O=C(O)Cn1c(SCCOc2ccccc2F)nc2ccccc21 | 0 | 0 | 0 | 0 | 0 | 0
Cc1ccn2cc(-c3cccc(NC(=O)c4cccs4)c3)nc2c1 | 75 | 0 | 0 | 0 | 0 | 0
CC(C)C[C@H](NC(=O)c1nc[nH]c1C(=O)NCCCCCNC(=O)OC(C)(C)C)C(=O)OCc1ccccc1 | 0 | 0 | 0 | 0 | 0 | 0
COc1ccc(Br)cc1/C=C1\Oc2ccccc2NC1=O | 0 | 0 | 0 | 0 | 0 | 0
CC(Oc1ccc2ccc(=O)oc2c1)C(=O)NC(Cc1c[nH]c2ccc(O)cc12)C(=O)O (centres undefined) | 0 | 0 | 0 | 0 | 0 | 0
O=S(=O)(Nc1ccccc1)c1ccc(Oc2ncc(C(F)(F)F)cc2Cl)cc1 | 46.9 | 0 | 0 | 88.2 | 0 | 73.3
O=C(COc1ccc(Nc2ccccc2)cc1)Nc1ccncc1 | 0 | 0 | 0 | 0 | 15 | 37
O=C(Cn1cnc2c(NCc3ccccc3)ncnc21)NCCc1cc2ccccc2[nH]1 | 34 | 0 | 0 | 0 | 0 | 0
CC(=O)NCCC(=O)Nc1ncc(S(=O)(=O)c2ccc([N+](=O)[O-])cc2)s1 | 66.0 | 0 | 0 | 0 | 0 | 0
O=C(NCCc1c[nH]c2ccccc12)C1CCC(Cn2c(=S)[nH]c3ccccc3c2=O)CC1 (centres undefined) | 0 | 0 | 0 | 0 | 0 | 0
CCOC(=O)CN1C(=O)/C(=C2\SC(=S)N(NC(=O)c3cccnc3)C2=O)c2ccccc21 | 0 | 0 | 0 | 0 | 0 | 0
